Assay outcomes from PubChem BioAssay.
Rows were chosen to be rich in hits. Some 1.9% of all compounds tested hit in one or more screens of this group.
LEDGF integ inh = blocks HIV-1 LEDGF/p75-dependent DNA integration. TR-FRET IN-LEDGF/p75 DNA integration, Eu/Cy5. inhibition, % at 3.7 µM. actives 0.64% (n = 370,000). AID 743269;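 active = inhibition above the screen-wide mean plus 3 SD, cut at about 13% in these data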;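 note: signal is the Cy5 over europium emission ratio at 671 and 618 nm; 0% = plate median of compound wells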
UHRF1 MBD2 ctr = UHRF1 methyl-DNA binding inhibition; inhibition, % at 4.4 µM; UHRF1 binding to methylated oligo, TR-FRET; Q96T88; AID 687016; actives 0.75% (n = 370,000);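 note: UHRF1 SRA domain binding a hemimethylated CpG hairpin DNA probe; 0% = median of test compound wells and 100% = reference inhibitor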
TDP2 absorb = blocks human TDP2 phosphodiesterase activity; actives 0.34% (n = 370,000); inhibition, % at 12.8 µM; recombinant TDP2, T5PNP hydrolysis, p-nitrophenol absorbance 415 nm; O95551;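 active = inhibition above the mean of all tested compounds plus 3 SD, set per campaign, cut at about 25% in these data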;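 note: 0% = DMSO with enzyme and 100% = buffer with substrate but no TDP2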
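Material: recombinant human TDP2; quantity: TDP2 enzyme at 120 nM final; medium: Tris-HCl pH 7.5 with MgCl2; compound: single concentration, 12.8 µM nominal, with 1% DMSO; incubation: 2 h enzyme incubation at 37 °C; signal: epi absorbance; measure: percent inhibition; benchmarks: high control without enzyme, low control DMSO plus TDP2; repeats: singlicate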
Rin1-Abl PPI inh = blocks binding of human Rin1 to Abl | inhibition, % at 7.35 µM | P00519+Q13671 | TR-FRET Rin1/Abl binding, biochemical | actives 0.4% (n = 360,000); in the data active = inhibition above about 5%, passing the limit was not always enough
MBD2 DNA inh = blocks human MBD2 binding to methylated DNA | Q9UBB5 | TR-FRET, MBD2 binding to methylated oligonucleotide | inhibition, % at 4.4 µM | actives 0.31% (n = 370,000) | AID 686964; in the data active = inhibition above about 13%
Target sequence (Q9UBB5 whole entry, looked up): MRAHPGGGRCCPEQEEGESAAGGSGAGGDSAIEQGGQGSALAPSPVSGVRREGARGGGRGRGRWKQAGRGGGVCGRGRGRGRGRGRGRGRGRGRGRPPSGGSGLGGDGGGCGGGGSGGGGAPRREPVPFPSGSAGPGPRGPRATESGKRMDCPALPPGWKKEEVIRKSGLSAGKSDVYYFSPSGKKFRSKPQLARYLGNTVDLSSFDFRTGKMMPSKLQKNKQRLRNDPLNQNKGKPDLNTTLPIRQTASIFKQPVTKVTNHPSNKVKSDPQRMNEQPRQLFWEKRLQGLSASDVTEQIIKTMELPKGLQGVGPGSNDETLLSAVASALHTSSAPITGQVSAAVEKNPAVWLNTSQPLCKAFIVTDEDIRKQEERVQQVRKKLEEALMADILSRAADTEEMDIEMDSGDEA
UHRF1 DNA bind = counter-screen for MBD2 inhibitors: human UHRF1 methylated DNA binding inhibitors | shares compounds with MBD2 DNA inh | UHRF1 binding to methylated oligonucleotide, TR-FRET | inhibition, % at 4.4 µM | actives 25% (n = 1,000);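 note: UHRF1 SRA domain binding a labeled hemimethylated CpG hairpin DNA; 0% = vehicle only and 100% = reference inhibitor with vehicle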
MBD2 confirm = MBD2-DBD methyl-DNA binding inhibition, TR-FRET confirmation. shares compounds with MBD2 DNA inh. TR-FRET MBD2-DBD binding to methylated oligonucleotide. inhibition, % at 4.4 µM. actives 26% (n = 1,000). AID 720531; in the data active = inhibition above about 14%
TDP2 confirm = confirmation of human TDP2 inhibitors; recombinant human TDP2, absorbance read-out; actives 22% (n = 1,100); inhibition, % at 12.8 µM; AID 743263; shares compounds with TDP2 absorb; in the data active = inhibition above about 25%;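 note: 0% = vehicle with enzyme and 100% = no enzyme buffer only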
IN multimer act = HIV-1 integrase multimerization activation, counter-screen; shares compounds with LEDGF integ inh; TR-FRET HIV-1 integrase multimerization, biochemical; activation, % at 7.7 µM; actives 17% (n = 2,000); AID 1053131; in the data active = activation above about 8.9%
TRFRET interf = optically interferes with TR-FRET readout in LEDGF counter-screen; AID 1053135; 2,000 tested, under 10 active; shares compounds with LEDGF integ inh; TR-FRET optical interference counterscreen, HIV-1 IN multimerization; inhibition, % at 7.7 µM;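 active = inhibition above the mean over all tested compounds plus 3 SD, which no compound reached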;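 note: 0% = integrase with antibodies and DMSO and 100% = antibodies without integrase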
IN-LEDGF confirm = LEDGF/p75-dependent HIV-1 integration inhibition, confirmation. shares compounds with LEDGF integ inh. TR-FRET LEDGF/p75-dependent HIV-1 integration, biochemical. inhibition, % at 3.7 µM. actives 36% (n = 2,000). AID 1053136; in the data active = inhibition above about 14%
An asterisk follows results filed as active; nt = no result shown. Cut-off read from the data, not from the text of the source, unless noted: active = inhibition above about 21%; inactive = the rest.

SMILES	LEDGF integ inh	UHRF1 MBD2 ctr	TDP2 absorb	Rin1-Abl PPI inh	MBD2 DNA inh	UHRF1 DNA bind	MBD2 confirm	others
N/C(=N\N=C/c1ccc(-c2ccc(O)c(C(=O)O)c2)o1)N[N+](=O)[O-]	30.3*	81.6*	28.4*	-0.6	48.1*	54.8*	18.4*	TDP2 confirm=-2.0;IN multimer act=35.1*;TRFRET interf=-125.2;IN-LEDGF confirm=25.4*
Cc1ccc(N2C(=O)NC(=O)/C(=C/c3cnn(-c4ccc(C)cc4)c3)C2=O)cc1	1.1	-0.5	5.0	0.6	-7.0	nt	nt
C#C[C@]1(O)CC[C@H]2[C@@H]3CCC4=CC(=O)CC[C@]4(C)[C@H]3CC[C@@]21C	-0.4	1.4	5.6	-3.1	2.3	nt	nt
Cc1cc(OCC(=O)NCc2ccncc2)c2c3c(c(=O)oc2c1)CCC3	-0.9	-1.4	25.9*	-0.8	1.5	nt	nt	TDP2 confirm=5.0
c1ccc(-c2cc(-c3ccccc3)[n+](-c3ccccc3)c(-c3ccccc3)c2)cc1	2.5	1.7	5.6	-1.0	13.3*	12.6	39.9*
C[n+]1c(-c2ccccc2)c2cc(N)ccc2c2ccc(N)cc21	41.1*	61.5*	58.5*	-7.4	55.1*	76.7*	85.6*	TDP2 confirm=20.1;IN multimer act=2.3;TRFRET interf=-11.7;IN-LEDGF confirm=64.1*
C=CCN1C[C@H](C)N(C(c2ccc(C(=O)N(CC)CC)cc2)c2cccc(OC)c2)CC1C (stereo not given in full)	1.1	-2.2	-3.4	nt	-1.0	nt	nt
CCCCN1C(=O)/C(=C\c2ccco2)C(=O)N(CCc2ccccc2)C1=O	-0.1	-3.8	-2.2	-1.2	-0.9	nt	nt
Cc1cc(N2CCNC[C@H]2C)ccc1N1CCN[C@H](C)C1	7.2	0.2	-13.4	nt	1.9	nt	nt
CCCCSP1(=S)NCCCO1 (stereo not given)	-0.1	-6.0	-4.0	-0.3	38.4*	4.8	1.1
COc1ccc(C(SCC(NC(=O)OCc2ccccc2)C(=O)O)c2ccc(OC)cc2)cc1 (stereo not given)	-3.1	0.1	-3.3	3.5	-3.3	nt	nt
CN1C(=O)C(=Cc2ccccc2Oc2ccc(Cl)c(F)c2)C(=O)N(C)C1=O	4.1	-2.3	25.1*	1.7	-3.8	nt	nt	TDP2 confirm=6.9
OC1CN2CCC(O)C2C(O)C1O (stereo not given)	0.7	-3.2	3.7	nt	2.7	nt	nt
N#Cc1ccc(NC(=S)N2Cc3cc(Br)ccc3-n3nncc3C2)cc1	-2.0	0.8	-9.5	nt	-2.8	nt	nt
Cc1ccc(N2C(=O)NC(=O)/C(=C/c3ccoc3)C2=O)cc1	30.4*	63.2*	12.8	3.6	33.2*	85.8*	53.7*	IN multimer act=9.2*;TRFRET interf=-46.3;IN-LEDGF confirm=57.5*
COC(=O)C1C(c2ccccc2)CC2CCC1N2C (stereo not given)	3.4	-2.0	9.2	nt	1.1	nt	nt
Clc1ccccc1CNCCc1c[nH]c2ccccc12	-2.0	0.8	1.5	-1.4	-3.8	nt	nt
Cc1cc(N2CCNC[C@H]2C)ccc1N1CCN[C@@H](C)C1	2.8	0.2	-5.5	nt	-2.1	nt	nt
O=C(NCCN1CCC2(CC1)C(=O)NCN2c1ccccc1)c1cccc2c1-c1ccccc1C2=O	-1.6	-4.6	11.4	nt	-2.2	nt	nt
C#C[C@]1(O)CCC2C3CCC4=C/C(=N/OCC(=O)NC(C)C(=O)NC(CCSC)C(=O)O)CC[C@]4(C)C3CC[C@@]21C (stereo not given in full)	10.5	4.6	-7.9	0.8	44.4*	4.1	3.1
CC[N+](C)(CC)CCCCOc1ccc2c(c1)C(=O)c1cc(OCCCC[N+](C)(CC)CC)ccc1-2	0.2	41.5*	17.1	-25.4	17.0*	49.2*	30.6*
O=C(c1ccc(Cl)cc1)C1CCCN(Cc2ccc3ncccc3c2)C1 (stereo not given)	-3.8	24.6*	-6.6	-0.8	15.1*	8.1	1.8
O=[N+]([O-])c1ccccc1CNCCc1c[nH]c2ccccc12	0.8	0.8	25.0*	2.4	0.6	nt	nt	TDP2 confirm=5.6
Cc1cc(N2CCNC[C@H]2C)ccc1N1CC[C@@H](O)C1	0.2	-3.3	2.8	nt	-6.2	nt	nt
CCCCN1C(=O)/C(=C/C=C/c2ccco2)C(=O)NC1=S	56.3*	83.0*	4.5	1.9	28.9*	47.6*	19.3*	IN multimer act=3.4;TRFRET interf=-17.1;IN-LEDGF confirm=73.5*
SMILES	LEDGF integ inh	UHRF1 MBD2 ctr	TDP2 absorb	Rin1-Abl PPI inh	MBD2 DNA inh	UHRF1 DNA bind	MBD2 confirm	others
Cn1cc(P(=S)(c2ccccc2)c2ccccc2)c2ccccc21	0.9	3.0	-0.5	nt	2.5	nt	nt
CC(=O)N1Cc2cnnn2-c2ccccc2C1(C#N)Cc1ccccc1 (stereo not given)	-0.7	-0.5	7.6	-2.3	29.2*	6.7	4.9
CC(=O)N1Cc2cnnn2-c2ccccc2C1(C)C#N (stereo not given)	-2.3	3.4	3.1	0.1	0.3	nt	nt
O=C(O)Cn1cc(/C=C2\C(=O)NC(=O)N(Cc3ccco3)C2=O)c2ccccc21	86.2*	85.2*	10.6	0.2	24.9*	56.5*	18.1*
COc1cccc2c1C(=O)c1c(O)c3c(c(O)c1C2=O)CC(O)(C(C)=NO)CC3OC1CC(N)C(O)C(C)O1 (stereo not given)	-0.2	95.1*	-2.2	-22.5	109.1*	99.6*	108.9*
COc1ccc(-n2c(O)c(/C=C3\C=Nc4ccc(Br)cc43)c(=O)[nH]c2=O)c(OC)c1	-4.0	-2.2	14.6	3.4	28.4*	8.1	2.5
CCOC(=O)C1=C(C(=O)OCC)C2(c3ccccc3)c3ccccc3C1(C)N2C (stereo not given)	3.8	-1.3	-5.2	nt	3.4	nt	nt
CC(C)(C)Cc1nnc(NC(=O)COc2ccc(Cl)cc2Cl)o1	-2.3	0.7	5.4	nt	5.9	nt	nt
C[C@H](NC(=O)OCc1ccccc1)[P+](=O)O	-0.9	-2.9	0.5	nt	14.4*	6.7	1.2
NCC(O)c1cc(O)c(O)cc1F (stereo not given)	49.3*	27.3*	14.5	2.2	13.7*	13.7	4.3	IN multimer act=12.1*;TRFRET interf=-60.9;IN-LEDGF confirm=-5.0
O=C(c1ccc(Cl)cc1)C1CCCN(Cc2ccc3c(c2)OCCO3)C1 (stereo not given)	2.7	-1.4	2.0	3.2	-3.8	nt	nt
